From article PMC4732916 (Journal of medicinal chemistry, 2016)
Read-outs that look alike come from different tables or passages of the source.

How the values were obtained:
Ca^2+-S100B = target: T1, Ca^2+-S100B (Rattus norvegicus, UniProt P04631); test: HSQC NMR of Ca2+-loaded S100B with SBiX compounds; format: binding; settings: result in words; for effect on NMR spectra of Ca^2+-S100B (chemical shift perturbations / broadening): compared with pentamidine and heptamidine
T1 sequence (P04631 1-92): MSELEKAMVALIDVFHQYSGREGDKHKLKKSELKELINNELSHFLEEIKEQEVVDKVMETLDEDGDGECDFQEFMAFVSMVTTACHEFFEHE
Method in brief: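 Samples: 15N-labelled rat S100B (purified >99%) at 0.1 mM subunit with 0.125 mM test compound, 10 mM CaCl2, 15 mM NaCl, 0.34 mM NaN3, 0.2% TPEN, 5% DMSO-d6, 10% D2O, 10 mM HEPES pH 7.2. 1H-15N HSQC spectra; 15N shifts indirectly referenced (ratio 0.10132905). Spectra were inspected visually for combined 1H+15N chemical shift perturbations to map the binding site.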

WM115 melanoma cells = test: Cellular assays, EC50 quoted in text without S100B level; format: cell-based, human; settings: for EC50: Homo sapiens; for S100B-dependent killing (high vs low S100B cells): S100B-knockdown cell lines, result in words
Ca^2+-loaded S100B = target: T2, Ca^2+-loaded S100B (Rattus norvegicus, UniProt P04631); test: Fluorescence polarization competition assay; format: binding; settings: Site 1 probe; result in words
T2 sequence (P04631 1-92): T1 sequence (P04631 1-92)
Method in brief: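 Competition of test compound with 10 nM TAMRA-labelled TRTK12 peptide (CapZ residues 265-276), bound to Site 1 of 1 μM rat S100B, all final concentrations. Compound titrated from the highest attainable concentration. Fluorescence polarization read at room temperature, ex 544 nm/em 590 nm.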

[1] = test system: WM115 melanoma cells transfected with shRNA^S100B (low S100B); test: SYBR Green cell proliferation; format: cell-based, human; settings: read-out: Low S100B EC50 Mean ± S.D.
[2] = WM-115, read-out: EC50 in cellular assays

Compound	EC50 (WM115 melanoma cells; [2])	binding to Ca^2+-S100B as measured using NMR (Ca^2+-S100B)	ability to compete with TAMRA-TRTK probe in FPCA (Ca^2+-loaded S100B)	other results
c1cc(C2=NCCN2)ccc1OCCCCCCCCOc1ccc(C2=NCCN2)cc1 [5d, 1,8-bis (4-(4,5-dihydro-1H-imidazol-2-yl)phenoxy) octane]	–	–	–	effect on NMR spectra of Ca^2+-S100B (chemical shift perturbations / broadening) (Ca^2+-S100B): significant broadening
c1cc(C2=NCCCCN2)ccc1OCCCCCCOc1ccc(C2=NCCCCN2)cc1 [7c, 1,6-bis(4-(4,5,6,7-tetrahydro-1H-1,3-diazepin-2-yl)phenoxy)hexane]	250 to 300 µM	–	–	–
CCCN(CCCOc1ccc(C(=N)N)cc1)CCCOc1ccc(C(=N)N)cc1 [16b, 4,4′-(((propylazanediyl)bis(propane-3,1-diyl))bis(oxy))dibenzimidamide]	> 500 µM	bound weakly	neither was able to compete	–
c1cc(C2=NCCCCN2)ccc1OCCCCCCCOc1ccc(C2=NCCCCN2)cc1 [7a, 1,7-bis(4-(4,5,6,7-tetrahydro-1H-1,3-diazepin-2-yl)phenoxy)heptane]	5 to 20 µM	–	–	–
N=C(NCCCCCCCN)c1ccc(OCCCCCCCCOc2ccc(C(=N)NCCCCCCCN)cc2)cc1 [9b, 4,4′-(octane-1,8-diylbis (oxy))bis(N-(7-aminoheptyl)benzimidamide)]	–	interacted	found to compete	effect on NMR spectra of Ca^2+-S100B (chemical shift perturbations / broadening) (Ca^2+-S100B): significant broadening
c1cc(C2=NCCCCN2)ccc1OCCCCCOc1ccc(C2=NCCCCN2)cc1 [7b, 1,5-bis (4-(4,5,6,7-tetrahydro-1H-1,3-diazepin-2-yl)phenoxy)pentane]	5 to 20 µM	–	–	–
N=C(N)c1ccc(OCCCCCOc2ccc(C(=N)N)cc2)cc1 [4b, pentamidine, reference compound]	–	–	–	EC50 (WM115 melanoma cells; WM-115, read-out: ^CellsEC50): 26 µM
N=C(N)c1ccc(Oc2ccc(-c3cc4ccc(C(=N)N)cc4[nH]3)cc2)cc1 [compound 17, 2-(4-(4-carbamimidoylphenoxy)phenyl)-1H-indole-6-carboximidamide]	–	found to bind	found to inhibit TAMRA-TRTK binding	S100B-dependent killing (high vs low S100B cells) (WM115 melanoma cells): no S100B-dependent killing
N=C(N)c1ccc(OCCCCCCCOc2ccc(C(=N)N)cc2)cc1 [4a, Heptamidine]	–	–	–	S100B-dependent killing (high vs low S100B cells) (WM115 melanoma cells): selectivity in killing melanoma cells with high S100B over those with low S100B was clearly observed
c1cc(C2=NCCCN2)ccc1OCCCCCCOc1ccc(C2=NCCCN2)cc1 [6c, 1,6-bis(4-(1,4,5,6-tetrahydropyrimidin-2-yl)phenoxy)hexane]	25 to 45 µM	–	–	–
c1cc(C2=NCCCCN2)ccc1OCCCCCCCCOc1ccc(C2=NCCCCN2)cc1 [7d, 1,8-bis (4-(4,5,6,7-tetrahydro-1H-1,3-diazepin-2-yl)phenoxy)octane]	5 to 20 µM	–	–	–
N=C(N)c1ccc(OCCCN(CCCOc2ccc(C(=N)N)cc2)Cc2ccccc2)cc1 [16a, 4,4′-(((benzylazanediyl)bis(propane-3,1-diyl))bis(oxy))dibenzimidamide]	40 to 50 µM	bound weakly	neither was able to compete	–
c1cc(C2=NCCN2)ccc1OCCCCCOc1ccc(C2=NCCN2)cc1 [5b, 1,5-bis(4-(4,5-dihydro-1H-imidazol-2-yl)phenoxy)pentane]	–	–	–	effect on NMR spectra of Ca^2+-S100B (chemical shift perturbations / broadening) (Ca^2+-S100B): significant broadening
CNC(=O)NC(=N)c1ccc(OCCCCCCCOc2ccc(C(=N)NC(=O)NC)cc2)cc1 [compound 11, 4,4′-(heptane-1,7-diylbis (oxy))bis(N-(methylcarbamoyl)benzimidamide)]	130 to 150 µM	ability to bind	neither was able to compete	–
c1cc(C2=NCCCN2)ccc1OCCCCCCCCOc1ccc(C2=NCCCN2)cc1 [6d, 1,8-bis(4-(1,4,5,6-tetrahydropyrimidin-2-yl)phenoxy)octane]	25 to 45 µM	–	–	–
c1cc(C2=NCCCN2)ccc1OCCCCCOc1ccc(C2=NCCCN2)cc1 [6b, 1,5-bis(4-(1,4,5,6-tetrahydropyrimidin-2-yl)phenoxy)pentane]	200 to 600 µM	–	–	effect on NMR spectra of Ca^2+-S100B (chemical shift perturbations / broadening) (Ca^2+-S100B): significant broadening
c1cc(C2=NCCCN2)ccc1OCCCCCCCOc1ccc(C2=NCCCN2)cc1 [6a, 1,7-bis (4-(1,4,5,6-tetrahydropyrimidin-2-yl)phenoxy)heptane]	200 to 600 µM	–	–	–
c1cc(C2=NCCN2)ccc1OCCCCCCOc1ccc(C2=NCCN2)cc1 [5c, 1,6-bis(4-(4,5-dihydro-1H-imidazol-2-yl)phenoxy)hexane]	–	–	–	effect on NMR spectra of Ca^2+-S100B (chemical shift perturbations / broadening) (Ca^2+-S100B): significant broadening
N=C(NCCCCCCCN)c1ccc(OCCCCCCCOc2ccc(C(=N)NCCCCCCCN)cc2)cc1 [9a, 4,4′-(heptane-1,7-diylbis(oxy))bis(N-(7-aminoheptyl)benzimidamide)]	–	interacted	found to compete	effect on NMR spectra of Ca^2+-S100B (chemical shift perturbations / broadening) (Ca^2+-S100B): significant broadening
hexamidine [4c]	–	–	–	EC50 [1]: 234 ± 7.9 µM
N=C(NC(=O)Nc1ccccc1)c1ccc(OCCCCCCCOc2ccc(C(=N)NC(=O)Nc3ccccc3)cc2)cc1 [compound 10, 4,4′-(heptane-1,7-diylbis(oxy))bis(N-(phenylcarbamoyl)benzimidamide)]	< 1 µM	ability to bind	neither was able to compete	–
N=C(NCCCCCN)c1ccc(OCCCCCOc2ccc(C(=N)NCCCCCN)cc2)cc1 [compound 8, 4,4′-(pentane-1,5-diylbis(oxy))bis(N-(5-aminopentyl)benzimidamide)]	35 to 40 µM	interacted	found to compete	–
